# Data reported in ChEMBL document CHEMBL2062435, “Synthesis and in vitro antibacterial activity of gemifloxacin derivatives containing a substituted benzyloxime moiety” (2012).
# Test system: Staphylococcus epidermidis
# Experiment: Antimicrobial activity against extended spectrum beta-lactamases-producing methicillin-sensitive Staphylococcus epidermidis 10-11 after 18-24 hrs by two-fold serial dilution method
# Assay type: functional
# In short: (§1)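 Agar-medium twofold serial dilution against Gram-positive and Gram-negative strains; MIC taken as the lowest compound concentration giving complete inhibition of bacterial growth after incubation at 35 °C for 18-24 h.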
row,Structure (SMILES),MIC
1,COc1ccc(CO/N=C2\CN(c3nc4c(cc3F)c(=O)c(C(=O)O)cn4C3CC3)CC2CN)c(OC)c1OC.CS(=O)(=O)O (racemic),2 µg/mL

# Test system: Pseudomonas aeruginosa
# Experiment: Antimicrobial activity against Pseudomonas aeruginosa 10-12 after 18-24 hrs by two-fold serial dilution method
# Assay type: functional
# In short: as §1
row,Structure (SMILES),MIC
1,COc1ccc(CO/N=C2\CN(c3nc4c(cc3F)c(=O)c(C(=O)O)cn4C3CC3)CC2CN)c(OC)c1OC.CS(=O)(=O)O (racemic),8 µg/mL

# Test system: Enterococcus faecalis
# Experiment: Antimicrobial activity against Enterococcus faecalis 10-5 after 18-24 hrs by two-fold serial dilution method
# Assay type: functional
# In short: as §1
row,Structure (SMILES),MIC
1,COc1ccc(CO/N=C2\CN(c3nc4c(cc3F)c(=O)c(C(=O)O)cn4C3CC3)CC2CN)c(OC)c1OC.CS(=O)(=O)O (racemic),1 µg/mL

# Test system: Enterococcus faecalis
# Experiment: Antimicrobial activity against Enterococcus faecalis 10-6 after 18-24 hrs by two-fold serial dilution method
# Assay type: functional
# In short: as §1
row,Structure (SMILES),MIC
1,COc1ccc(CO/N=C2\CN(c3nc4c(cc3F)c(=O)c(C(=O)O)cn4C3CC3)CC2CN)c(OC)c1OC.CS(=O)(=O)O (racemic),2 µg/mL

# Test system: Staphylococcus aureus
# Experiment: Antimicrobial activity against extended spectrum beta-lactamases-producing methicillin-resistant Staphylococcus aureus 10-15 after 18-24 hrs by two-fold serial dilution method
# Assay type: functional
# In short: (§2)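 Agar twofold serial dilution MIC against clinical isolates. MIC was taken as the lowest concentration giving complete inhibition of bacterial growth after incubation at 35 °C for 18-24 h.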
row,Structure (SMILES),MIC
1,COc1ccc(CO/N=C2\CN(c3nc4c(cc3F)c(=O)c(C(=O)O)cn4C3CC3)CC2CN)c(OC)c1OC.CS(=O)(=O)O (racemic),0.25 µg/mL

# Test system: Pseudomonas aeruginosa
# Experiment: Antimicrobial activity against extended spectrum beta-lactamases-producing Pseudomonas aeruginosa 10-9 after 18-24 hrs by two-fold serial dilution method
# Assay type: functional
# In short: as §1
row,Structure (SMILES),MIC
1,COc1ccc(CO/N=C2\CN(c3nc4c(cc3F)c(=O)c(C(=O)O)cn4C3CC3)CC2CN)c(OC)c1OC.CS(=O)(=O)O (racemic),8 µg/mL

# Test system: Staphylococcus epidermidis
# Experiment: Antimicrobial activity against extended spectrum beta-lactamases-producing methicillin-resistant Staphylococcus epidermidis 10-13 after 18-24 hrs by two-fold serial dilution method
# Assay type: functional
# In short: as §2
row,Structure (SMILES),MIC
1,COc1ccc(CO/N=C2\CN(c3nc4c(cc3F)c(=O)c(C(=O)O)cn4C3CC3)CC2CN)c(OC)c1OC.CS(=O)(=O)O (racemic),0.5 µg/mL

# Test system: Pseudomonas aeruginosa
# Experiment: Antimicrobial activity against extended spectrum beta-lactamases-producing Pseudomonas aeruginosa 10-18 after 18-24 hrs by two-fold serial dilution method
# Assay type: functional
# In short: as §1
row,Structure (SMILES),MIC
1,COc1ccc(CO/N=C2\CN(c3nc4c(cc3F)c(=O)c(C(=O)O)cn4C3CC3)CC2CN)c(OC)c1OC.CS(=O)(=O)O (racemic),8 µg/mL

# Test system: Klebsiella pneumoniae
# Experiment: Antimicrobial activity against extended spectrum beta-lactamases-producing Klebsiella pneumoniae 10-1 after 18-24 hrs by two-fold serial dilution method
# Assay type: functional
# In short: as §1
row,Structure (SMILES),MIC
1,COc1ccc(CO/N=C2\CN(c3nc4c(cc3F)c(=O)c(C(=O)O)cn4C3CC3)CC2CN)c(OC)c1OC.CS(=O)(=O)O (racemic),> 128 µg/mL

# Test system: Pseudomonas aeruginosa
# Experiment: Antimicrobial activity against extended spectrum beta-lactamases-producing Pseudomonas aeruginosa 10-5 after 18-24 hrs by two-fold serial dilution method
# Assay type: functional
# In short: as §1
row,Structure (SMILES),MIC
1,COc1ccc(CO/N=C2\CN(c3nc4c(cc3F)c(=O)c(C(=O)O)cn4C3CC3)CC2CN)c(OC)c1OC.CS(=O)(=O)O (racemic),8 µg/mL

# Test system: Escherichia coli
# Experiment: Antimicrobial activity against extended spectrum beta-lactamases-producing Escherichia coli 10-2 after 18-24 hrs by two-fold serial dilution method
# Assay type: functional
# In short: as §1
row,Structure (SMILES),MIC
1,COc1ccc(CO/N=C2\CN(c3nc4c(cc3F)c(=O)c(C(=O)O)cn4C3CC3)CC2CN)c(OC)c1OC.CS(=O)(=O)O (racemic),128 µg/mL

# Test system: Escherichia coli
# Experiment: Antimicrobial activity against extended spectrum beta-lactamases-producing Escherichia coli 10-3 after 18-24 hrs by two-fold serial dilution method
# Assay type: functional
# In short: as §1
row,Structure (SMILES),MIC
1,COc1ccc(CO/N=C2\CN(c3nc4c(cc3F)c(=O)c(C(=O)O)cn4C3CC3)CC2CN)c(OC)c1OC.CS(=O)(=O)O (racemic),32 µg/mL

# Test system: Klebsiella pneumoniae
# Experiment: Antimicrobial activity against Klebsiella pneumoniae 10-4 after 18-24 hrs by two-fold serial dilution method
# Assay type: functional
# In short: as §1
row,Structure (SMILES),MIC
1,COc1ccc(CO/N=C2\CN(c3nc4c(cc3F)c(=O)c(C(=O)O)cn4C3CC3)CC2CN)c(OC)c1OC.CS(=O)(=O)O (racemic),> 128 µg/mL

# Test system: Escherichia coli
# Experiment: Antimicrobial activity against extended spectrum beta-lactamases-producing Escherichia coli 10-4 after 18-24 hrs by two-fold serial dilution method
# Assay type: functional
# In short: as §1
row,Structure (SMILES),MIC
1,COc1ccc(CO/N=C2\CN(c3nc4c(cc3F)c(=O)c(C(=O)O)cn4C3CC3)CC2CN)c(OC)c1OC.CS(=O)(=O)O (racemic),4 µg/mL

# Test system: Staphylococcus aureus
# Experiment: Antimicrobial activity against extended spectrum beta-lactamases-producing methicillin-sensitive Staphylococcus aureus 10-13 after 18-24 hrs by two-fold serial dilution method
# Assay type: functional
# In short: as §1
row,Structure (SMILES),MIC
1,COc1ccc(CO/N=C2\CN(c3nc4c(cc3F)c(=O)c(C(=O)O)cn4C3CC3)CC2CN)c(OC)c1OC.CS(=O)(=O)O (racemic),0.015 µg/mL

# Test system: Enterococcus faecium
# Experiment: Antimicrobial activity against Enterococcus faecium 10-9 after 18-24 hrs by two-fold serial dilution method
# Assay type: functional
# In short: as §1
row,Structure (SMILES),MIC
1,COc1ccc(CO/N=C2\CN(c3nc4c(cc3F)c(=O)c(C(=O)O)cn4C3CC3)CC2CN)c(OC)c1OC.CS(=O)(=O)O (racemic),8 µg/mL

# Test system: Staphylococcus aureus
# Experiment: Antimicrobial activity against extended spectrum beta-lactamases-producing methicillin-sensitive Staphylococcus aureus 10-14 after 18-24 hrs by two-fold serial dilution method
# Assay type: functional
# In short: as §1
row,Structure (SMILES),MIC
1,COc1ccc(CO/N=C2\CN(c3nc4c(cc3F)c(=O)c(C(=O)O)cn4C3CC3)CC2CN)c(OC)c1OC.CS(=O)(=O)O (racemic),0.015 µg/mL

# Test system: Staphylococcus aureus
# Experiment: Antimicrobial activity against Staphylococcus aureus ATCC […] after 18-24 hrs by two-fold serial dilution method
# Assay type: functional
# In short: as §1
row,Structure (SMILES),MIC
1,COc1ccc(CO/N=C2\CN(c3nc4c(cc3F)c(=O)c(C(=O)O)cn4C3CC3)CC2CN)c(OC)c1OC.CS(=O)(=O)O (racemic),0.015 µg/mL
